# Experimental data published in ChEMBL document CHEMBL1255303, “In vitro and in vivo antifungal activities of T-2307, a novel arylamidine” (2008).
# Legend:
# Assay type in all cases: functional
# Aspergillus fumigatus [1] = test: Antifungal activity against Aspergillus fumigatus IFM 49895 after 48 hrs by broth microdilution method; conditions: IFM 49895, 48 h
# How it was run: (§1)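 CLSI M27-A2 (yeasts) / M38-A (moulds) broth microdilution in RPMI 1640 buffered to pH 7.0 with 0.165 M MOPS. Malassezia furfur got the same medium supplemented with glucose, bile salts, glycerol, glycerol monostearate and Tween 20. Final inoculum 0.65 × 10^3–2.5 × 10^3 CFU/ml for yeasts and 0.87 × 10^4–3.8 × 10^4 CFU/ml for filamentous fungi. Incubation at 35°C except M. racemosus and F. solani, which were held at 30°C.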
# [2] = system: Meyerozyma guilliermondii; test: Antifungal activity against Candida guilliermondii IFO 10279 after 48 hrs by broth microdilution method; conditions: IFO 10279, 48 h; how it was run: as §1
# [3] = system: Meyerozyma guilliermondii; test: Antifungal activity against Candida guilliermondii clinical isolates after 48 hrs by broth microdilution method
# How it was run: (§2)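 Clinical isolates from Japanese hospitals or culture collections were tested by broth microdilution in RPMI 1640-MOPS. Inoculum was 0.57 × 10^3–2.5 × 10^3 CFU/ml for yeasts and 0.4 × 10^4–3.3 × 10^4 CFU/ml for filamentous fungi. Incubation was at 35°C for about 48 h, or 72 h where footnoted. Results were summarised as MIC range, MIC50 and MIC90.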
# Candida albicans [4] = test: Antifungal activity against Candida albicans ATCC 64124 after 47 hrs by broth microdilution method; conditions: ATCC 64124, 47 h
# How it was run: (§3)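 Fluconazole-resistant or susceptible-dose-dependent ATCC C. albicans strains were tested by CLSI M27-A2 broth microdilution in RPMI 1640–0.165 M MOPS, pH 7.0, with a final inoculum of 1.1–1.5 × 10^3 CFU/ml at 35°C for about 47 h. MIC was the lowest concentration with a prominent (~50%) turbidity decrease relative to growth control; amphotericin B was read at complete inhibition.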
# Candida albicans [5] = test: Antifungal activity against Candida albicans ATCC 24433 after 48 hrs by broth microdilution method; conditions: ATCC 24433, 48 h
# How it was run: (§4)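 CLSI M27-A2 (yeasts) or M38-A (A. fumigatus) broth microdilution in RPMI 1640 buffered to pH 7.0 with 0.165 M MOPS. Final inocula were 0.65–2.5 × 10^3 CFU/ml for yeasts and 0.87–3.8 × 10^4 CFU/ml for filamentous fungi. Incubation was at 35°C for about 48 h (72 h for C. neoformans). MIC was the lowest concentration giving a prominent (~50%) turbidity drop versus growth control; amphotericin B required complete inhibition.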
# Candida albicans [6] = test: Antifungal activity against Candida albicans ATCC MYA-1003 after 47 hrs by broth microdilution method; conditions: ATCC MYA-1003, 47 h; how it was run: as §3
# Aspergillus fumigatus [7] = test: Antifungal activity against Aspergillus fumigatus TIMM 0063 after 48 hrs by broth microdilution method; conditions: TIMM 0063, 48 h; how it was run: as §1
# Cryptococcus neoformans [8] = test: Antifungal activity against Cryptococcus neoformans TIMM 0354 after 72 hrs by broth microdilution method; conditions: TIMM 0354, 72 h; how it was run: as §4
# Candida parapsilosis = test: Antifungal activity against Candida parapsilosis NBRC 10219 after 48 hrs by broth microdilution method; conditions: Lodderomyces parapsilosis, NBRC 10219, 48 h; how it was run: as §4
# Trichosporon asahii = test: Antifungal activity against Trichosporon asahii JCM 2466 after 48 hrs by broth microdilution method; conditions: JCM 2466, 48 h; how it was run: as §1
# Aspergillus fumigatus [9] = test: Antifungal activity against Aspergillus fumigatus ATCC 16424 after 48 hrs by broth microdilution method; conditions: ATCC 16424, 48 h; how it was run: as §4
# Malassezia furfur = test: Antifungal activity against Malassezia furfur NBRC 0656 after 48 hrs by broth microdilution method; conditions: NBRC 0656, 48 h; how it was run: as §1
# Candida albicans [10] = test: Antifungal activity against Candida albicans ATCC MYA-575 after 47 hrs by broth microdilution method; conditions: ATCC MYA-575, 47 h; how it was run: as §3
# Rhizopus arrhizus = test: Antifungal activity against Rhizopus oryzae NBRC 31005 after 24 hrs by broth microdilution method; conditions: NBRC 31005, 24 h; how it was run: as §1
# Pichia kudriavzevii = test: Antifungal activity against Candida krusei clinical isolates after 48 hrs by broth microdilution method
# How it was run: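 Japanese hospital Candida isolates were tested by CLSI M27-A2 broth microdilution in RPMI 1640–MOPS, pH 7.0, with inocula of 0.57–2.5 × 10^3 CFU/ml at 35°C for about 48 h. Inocula came from 24-h potato dextrose agar cultures. MIC was the lowest concentration with about 50% turbidity reduction versus growth control (complete inhibition for amphotericin B). Range, MIC50 and MIC90 were reported.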
# Saccharomyces cerevisiae = test: Antifungal activity against Saccharomyces cerevisiae ATCC 24657 after 48 hrs by broth microdilution method; conditions: ATCC 24657, 48 h; how it was run: as §1
# Candida albicans [11] = test: Antifungal activity against Candida albicans ATCC 10261 after 48 hrs by broth microdilution method; conditions: ATCC 10261, 48 h; how it was run: as §1
# Nakaseomyces glabratus = test: Antifungal activity against Candida glabrata ATCC 90030 after 48 hrs by broth microdilution method; conditions: ATCC 90030, 48 h; how it was run: as §1
# Aspergillus terreus = test: Antifungal activity against Aspergillus terreus NBRC 33026 after 48 hrs by broth microdilution method; conditions: NBRC 33026, 48 h; how it was run: as §1
# Candida albicans [12] = test: Antifungal activity against Candida albicans clinical isolates after 48 hrs by broth microdilution method; how it was run: as §2
# Candida albicans [13] = test: Antifungal activity against Candida albicans TIMM 1623 after 48 hrs by broth microdilution method; conditions: TIMM 1623, 48 h; how it was run: as §1
# Candida albicans [14] = test: Antifungal activity against Candida albicans TIMM 1623 infected ICR mouse after 6 days; conditions: TIMM 1623, 144 h
# How it was run: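 Male ICR mice, 4 weeks old and SPF, were made neutropenic with intraperitoneal cyclophosphamide. The schedule was 200 mg/kg on day −3 (day −4 for Cryptococcus) plus 100 mg/kg on day +1. Infection was by tail-vein injection of 0.2 ml suspension: C. albicans 3.0 × 10^4, C. neoformans 9.1 × 10^4, A. fumigatus conidia 8.4 × 10^4 CFU/mouse. Drugs were given subcutaneously once daily for 7 days from 2 h post-infection; controls received saline. Groups had 8–10 mice.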
# Cryptococcus neoformans [15] = test: Antifungal activity against Cryptococcus neoformans ATCC 90112 after 72 hrs by broth microdilution method; conditions: ATCC 90112, 72 h; how it was run: as §4
# Cryptococcus neoformans [16] = test: Antifungal activity against Cryptococcus neoformans clinical isolates after 72 hrs by broth microdilution method; how it was run: as §2
smiles,measurement,setting,value
N=C(N)c1ccc(OCCCC2CCN(CCCOc3ccc(C(=N)N)cc3)CC2)cc1,MFC,Aspergillus fumigatus [1],> 64 µg/mL
same,MIC,Aspergillus fumigatus [1],0.5 µg/mL
same,MFC,[2],0.0078 µg/mL
same,MIC,[2],0.002 µg/mL
same,MIC50,[3],0.002 µg/mL
same,MIC90,[3],0.0039 µg/mL
same,MIC,Candida albicans [4],0.001 µg/mL
same,MFC,Candida albicans [5],> 64 µg/mL
same,MIC,Candida albicans [5],0.001 µg/mL
same,MIC,Candida albicans [6],0.001 µg/mL
same,MFC,Aspergillus fumigatus [7],> 64 µg/mL
same,MIC,Aspergillus fumigatus [7],1 µg/mL
same,MFC,Cryptococcus neoformans [8],0.0156 µg/mL
same,MIC,Cryptococcus neoformans [8],0.0039 µg/mL
same,MFC,Candida parapsilosis,> 64 µg/mL
same,MIC,Candida parapsilosis,0.001 µg/mL
same,MFC,Trichosporon asahii,> 64 µg/mL
same,MIC,Trichosporon asahii,64 µg/mL
same,MFC,Aspergillus fumigatus [9],> 64 µg/mL
same,MIC,Aspergillus fumigatus [9],0.125 µg/mL
same,MFC,Malassezia furfur,2 µg/mL
same,MIC,Malassezia furfur,0.0313 µg/mL
same,MIC,Candida albicans [10],0.001 µg/mL
same,MFC,Rhizopus arrhizus,> 64 µg/mL
same,MIC,Rhizopus arrhizus,> 64 µg/mL
same,MIC50,Pichia kudriavzevii,0.001 µg/mL
same,MIC90,Pichia kudriavzevii,0.002 µg/mL
same,MFC,Saccharomyces cerevisiae,> 64 µg/mL
same,MIC,Saccharomyces cerevisiae,> 64 µg/mL
same,MFC,Candida albicans [11],> 64 µg/mL
same,MIC,Candida albicans [11],0.001 µg/mL
same,MFC,Nakaseomyces glabratus,> 64 µg/mL
same,MIC,Nakaseomyces glabratus,0.0039 µg/mL
same,MFC,Aspergillus terreus,4 µg/mL
same,MIC,Aspergillus terreus,0.125 µg/mL
same,MIC50,Candida albicans [12],0.0005 µg/mL
same,MIC90,Candida albicans [12],0.002 µg/mL
same,MFC,Candida albicans [13],> 64 µg/mL
same,MIC,Candida albicans [13],0.001 µg/mL
same,ED50,Candida albicans [14],0.00755 mg/kg
same,MFC,Cryptococcus neoformans [15],0.0313 µg/mL
same,MIC,Cryptococcus neoformans [15],0.0078 µg/mL
same,MIC50,Cryptococcus neoformans [16],0.0156 µg/mL
same,MIC90,Cryptococcus neoformans [16],0.0313 µg/mL
C[C@@H]1[C@H](O)[C@@H](C)/C=C/C=C/C=C/C=C/C=C/C=C/C=C/[C@H](O[C@@H]2O[C@H](C)[C@@H](O)[C@H](N)[C@@H]2O)C[C@@H]2O[C@](O)(C[C@@H](O)C[C@@H](O)[C@H](O)CC[C@@H](O)C[C@@H](O)CC(=O)O[C@H]1C)C[C@H](O)[C@H]2C(=O)O [AMPHOTERICIN B],MFC,Aspergillus fumigatus [1],2 µg/mL
same,MIC,Aspergillus fumigatus [1],2 µg/mL
same,MFC,[2],1 µg/mL
same,MIC,[2],0.5 µg/mL
same,MIC50,[3],1 µg/mL
same,MIC90,[3],1 µg/mL
same,MIC,Candida albicans [4],2 µg/mL
same,MFC,Candida albicans [5],1 µg/mL
same,MIC,Candida albicans [5],1 µg/mL
same,MIC,Candida albicans [6],2 µg/mL
same,MFC,Aspergillus fumigatus [7],2 µg/mL
same,MIC,Aspergillus fumigatus [7],2 µg/mL
same,MFC,Cryptococcus neoformans [8],1 µg/mL
same,MIC,Cryptococcus neoformans [8],1 µg/mL
same,MFC,Candida parapsilosis,1 µg/mL
same,MIC,Candida parapsilosis,1 µg/mL
same,MFC,Trichosporon asahii,4 µg/mL
same,MIC,Trichosporon asahii,2 µg/mL
same,MFC,Aspergillus fumigatus [9],2 µg/mL
same,MIC,Aspergillus fumigatus [9],1 µg/mL
same,MFC,Malassezia furfur,64 µg/mL
same,MIC,Malassezia furfur,0.5 µg/mL
same,MIC,Candida albicans [10],2 µg/mL
same,MFC,Rhizopus arrhizus,1 µg/mL
same,MIC,Rhizopus arrhizus,1 µg/mL
same,MIC,Pichia kudriavzevii,2 µg/mL
same,MIC50,Pichia kudriavzevii,2 µg/mL
same,MIC90,Pichia kudriavzevii,2 µg/mL
same,MFC,Saccharomyces cerevisiae,2 µg/mL
same,MIC,Saccharomyces cerevisiae,1 µg/mL
same,MFC,Candida albicans [11],2 µg/mL
same,MIC,Candida albicans [11],1 µg/mL
same,MFC,Nakaseomyces glabratus,1 µg/mL
same,MIC,Nakaseomyces glabratus,1 µg/mL
same,MFC,Aspergillus terreus,> 64 µg/mL
same,MIC,Aspergillus terreus,2 µg/mL
same,MIC50,Candida albicans [12],2 µg/mL
same,MIC90,Candida albicans [12],2 µg/mL
same,MFC,Candida albicans [13],> 1 µg/mL
same,MIC,Candida albicans [13],1 µg/mL
same,ED50,Candida albicans [14],0.0466 mg/kg
same,MFC,Cryptococcus neoformans [15],1 µg/mL
same,MIC,Cryptococcus neoformans [15],1 µg/mL
same,MIC,Cryptococcus neoformans [16],1 µg/mL
same,MIC50,Cryptococcus neoformans [16],1 µg/mL
same,MIC90,Cryptococcus neoformans [16],1 µg/mL
